Reference: ChEMBL document CHEMBL4689842, “EUbOPEN Chemogenomics Library wave 1” (2021)

Test system: HEK-293T
Assay: Multiplex assay against HEK293T;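 for Population Tubulin-Different-Phenotype (%): share of the cells with healthy nuclei that show this phenotype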
Type: toxicity, cell-based
Details: human
How it was run: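 Cells stained live at seeding with Hoechst33342, BioTracker Green Microtubule Cytoskeleton Dye, MitoTracker Red and Annexin V Alexa Fluor 680 were imaged on a CQ1 microscope at 37°C and 5% CO2 after compound addition. Their classification by CellPathfinder machine-learning gating ran from Hoechst high-intensity objects versus normal cells, to healthy, pyknosed or fragmented nuclei among normal cells, to mitotic or apoptotic among pyknosed cells. Tubulin, mitochondrial-mass and membrane-permeability phenotypes are per cents of healthy-nucleus cells.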

[1] = 12 h, 1 µM, compound concentration 1 uM, replicate 1
[2] = 12 h, 1 µM, compound concentration 1 uM, replicate 2
[3] = 12 h, 10 µM, compound concentration 10 uM, replicate 1
[4] = 12 h, 10 µM, compound concentration 10 uM, replicate 2
[5] = 24 h, 1 µM, compound concentration 1 uM, replicate 1
[6] = 24 h, 1 µM, compound concentration 1 uM, replicate 2
[7] = 24 h, 10 µM, compound concentration 10 uM, replicate 1
[8] = 24 h, 10 µM, compound concentration 10 uM, replicate 2
[9] = 48 h, 1 µM, compound concentration 1 uM, replicate 1
[10] = 48 h, 1 µM, compound concentration 1 uM, replicate 2
[11] = 48 h, 10 µM, compound concentration 10 uM, replicate 1
[12] = 48 h, 10 µM, compound concentration 10 uM, replicate 2

`O=c1cc(N2CCOCC2)oc2c(-c3cccc4c3sc3ccccc34)cccc12` was tested, and the “Population Apoptotic (%)” value [1] was 46%, the “Population Fragmented Nuclei (%)” value [1] was 7% and the “Population Hoechst High Intensity Objects (%)” value [1] was 12%. The “Population Membrane Permeable-Phenotype (%)” value [1] was 3%, the “Population Mitochondria Different-Phenotype (%)” value [1] was 92% and the “Population Mitotic Cells (%)” value [1] was 53%. For the same molecule, the “Population Normal (%)” value [1] was 87%, the “Population Pyknosed Nuclei (%)” value [1] was 52% and the “Population Tubulin-Different-Phenotype (%)” value [1] was 58%. For the same molecule, the “Total Cell Count” value [1] was 283, the “Population Apoptotic (%)” value [2] was 14% and the “Population Fragmented Nuclei (%)” value [2] was 5%. The “Population Healthy Nuclei (%)” value [2] was 40%, the “Population Hoechst High Intensity Objects (%)” value [2] was 4% and the “Population Membrane Permeable-Phenotype (%)” value [2] was 1%. The “Population Mitochondria Different-Phenotype (%)” value [2] was 20%, the “Population Mitotic Cells (%)” value [2] was 85% and the “Population Normal (%)” value [2] was 95%. The “Population Pyknosed Nuclei (%)” value [2] was 53%, the “Population Tubulin-Different-Phenotype (%)” value [2] was 19% and the “Total Cell Count” value [2] was 224. The “Population Apoptotic (%)” value [3] was 61%, the “Population Fragmented Nuclei (%)” value [3] was 16% and the “Population Healthy Nuclei (%)” value [3] was 14%. The “Population Hoechst High Intensity Objects (%)” value [3] was 14%, the “Population Membrane Permeable-Phenotype (%)” value [3] was 8% and the “Population Mitochondria Different-Phenotype (%)” value [3] was 100%. The “Population Mitotic Cells (%)” value [3] was 38%, the “Population Normal (%)” value [3] was 85% and the “Population Pyknosed Nuclei (%)” value [3] was 68%. For the same molecule, the “Population Tubulin-Different-Phenotype (%)” value [3] was 91%, the “Total Cell Count” value [3] was 192 and the “Population Apoptotic (%)” value [4] was 49%. For the same molecule, the “Population Fragmented Nuclei (%)” value [4] was 8%, the “Population Healthy Nuclei (%)” value [4] was 7% and the “Population Hoechst High Intensity Objects (%)” value [4] was 6%. The “Population Mitochondria Different-Phenotype (%)” value [4] was 91%, the “Population Mitotic Cells (%)” value [4] was 50% and the “Population Normal (%)” value [4] was 93%. For the same molecule, the “Population Pyknosed Nuclei (%)” value [4] was 83%, the “Population Tubulin-Different-Phenotype (%)” value [4] was 83% and the “Total Cell Count” value [4] was 172. For the same molecule, the “Population Apoptotic (%)” value [5] was 53%, the “Population Fragmented Nuclei (%)” value [5] was 9% and the “Population Healthy Nuclei (%)” value [5] was 44%. The “Population Hoechst High Intensity Objects (%)” value [5] was 12%, the “Population Membrane Permeable-Phenotype (%)” value [5] was 2% and the “Population Mitochondria Different-Phenotype (%)” value [5] was 77%. The “Population Mitotic Cells (%)” value [5] was 46%, the “Population Normal (%)” value [5] was 87% and the “Population Pyknosed Nuclei (%)” value [5] was 46%. The “Population Tubulin-Different-Phenotype (%)” value [5] was 40%, the “Total Cell Count” value [5] was 310 and the “Population Apoptotic (%)” value [6] was 16%. The “Population Fragmented Nuclei (%)” value [6] was 3%, the “Population Healthy Nuclei (%)” value [6] was 60% and the “Population Hoechst High Intensity Objects (%)” value [6] was 4%. The “Population Membrane Permeable-Phenotype (%)” value [6] was 3%, the “Population Mitochondria Different-Phenotype (%)” value [6] was 22% and the “Population Mitotic Cells (%)” value [6] was 83%. The “Population Normal (%)” value [6] was 95%, the “Population Pyknosed Nuclei (%)” value [6] was 36% and the “Population Tubulin-Different-Phenotype (%)” value [6] was 38%. For the same molecule, the “Total Cell Count” value [6] was 272, the “Population Apoptotic (%)” value [7] was 61% and the “Population Fragmented Nuclei (%)” value [7] was 15%. For the same molecule, the “Population Healthy Nuclei (%)” value [7] was 12%, the “Population Hoechst High Intensity Objects (%)” value [7] was 16% and the “Population Membrane Permeable-Phenotype (%)” value [7] was 0%. The “Population Mitochondria Different-Phenotype (%)” value [7] was 100%, the “Population Mitotic Cells (%)” value [7] was 38% and the “Population Normal (%)” value [7] was 83%. The “Population Pyknosed Nuclei (%)” value [7] was 71%, the “Population Tubulin-Different-Phenotype (%)” value [7] was 100% and the “Total Cell Count” value [7] was 206. The “Population Apoptotic (%)” value [8] was 60%, the “Population Fragmented Nuclei (%)” value [8] was 7% and the “Population Healthy Nuclei (%)” value [8] was 22%. The “Population Hoechst High Intensity Objects (%)” value [8] was 2%, the “Population Mitotic Cells (%)” value [8] was 39% and the “Population Normal (%)” value [8] was 97%. The “Population Pyknosed Nuclei (%)” value [8] was 69%, the “Total Cell Count” value [8] was 186 and the “Population Apoptotic (%)” value [9] was 30%. The “Population Fragmented Nuclei (%)” value [9] was 17%, the “Population Healthy Nuclei (%)” value [9] was 42% and the “Population Hoechst High Intensity Objects (%)” value [9] was 9%. The “Population Membrane Permeable-Phenotype (%)” value [9] was 2%, the “Population Mitochondria Different-Phenotype (%)” value [9] was 44% and the “Population Mitotic Cells (%)” value [9] was 70%. For the same molecule, the “Population Normal (%)” value [9] was 90%, the “Population Pyknosed Nuclei (%)” value [9] was 40% and the “Population Tubulin-Different-Phenotype (%)” value [9] was 45%. The “Total Cell Count” value [9] was 384, the “Population Apoptotic (%)” value [10] was 14% and the “Population Fragmented Nuclei (%)” value [10] was 7%. The “Population Healthy Nuclei (%)” value [10] was 77%, the “Population Hoechst High Intensity Objects (%)” value [10] was 3% and the “Population Membrane Permeable-Phenotype (%)” value [10] was 3%. The “Population Mitochondria Different-Phenotype (%)” value [10] was 6%, the “Population Mitotic Cells (%)” value [10] was 85% and the “Population Normal (%)” value [10] was 96%. For the same molecule, the “Population Pyknosed Nuclei (%)” value [10] was 15%, the “Population Tubulin-Different-Phenotype (%)” value [10] was 26% and the “Total Cell Count” value [10] was 477. The “Population Apoptotic (%)” value [11] was 68%, the “Population Fragmented Nuclei (%)” value [11] was 24% and the “Population Healthy Nuclei (%)” value [11] was 20%. For the same molecule, the “Population Hoechst High Intensity Objects (%)” value [11] was 17%, the “Population Membrane Permeable-Phenotype (%)” value [11] was 0% and the “Population Mitochondria Different-Phenotype (%)” value [11] was 100%. For the same molecule, the “Population Mitotic Cells (%)” value [11] was 31%, the “Population Normal (%)” value [11] was 82% and the “Population Pyknosed Nuclei (%)” value [11] was 55%. The “Population Tubulin-Different-Phenotype (%)” value [11] was 93%, the “Total Cell Count” value [11] was 186 and the “Population Apoptotic (%)” value [12] was 61%. For the same molecule, the “Population Fragmented Nuclei (%)” value [12] was 8%, the “Population Healthy Nuclei (%)” value [12] was 29% and the “Population Hoechst High Intensity Objects (%)” value [12] was 8%. The “Population Mitochondria Different-Phenotype (%)” value [12] was 94%, the “Population Mitotic Cells (%)” value [12] was 38% and the “Population Normal (%)” value [12] was 91%. The “Population Pyknosed Nuclei (%)” value [12] was 62%, the “Population Tubulin-Different-Phenotype (%)” value [12] was 96% and the “Total Cell Count” value [12] was 185.
